Legend:
In vitro release study = format: physicochemical; details: PBS pH = 7.4 and pH = 5, 1% SDS, 37 ℃
Outline: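 Test compound-loaded micelles or free test compound were placed in a pre-soaked dialysis bag (MWCO 500) immersed in PBS containing 1% (w/v) SDS at pH 7.4 or pH 5. Bags were shaken at 200 rpm at 37 ℃. Outside medium was sampled at 0.5, 1, 2, 4, 6, 8, 12, 24 and 48 h and replaced with fresh PBS. Cumulative release was tracked.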

[1] = Tissue distribution and targeting evaluation after i.v. administration to mice; format: in vivo, ICR mice; details: for Cmax: male, ICR, mouse, iv, 2.8 mg/kg
Outline: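 Male ICR mice (6-8 weeks, 27-28 g) received 2.8 mg/kg i.v. as free compound or micelles. Four mice were killed per time point (0.17, 0.5, 1, 2 h), and heart, liver, lung, kidney and brain were collected. Tissues were rinsed, weighed, homogenised in cold saline (1:2 w/v), centrifuged, and supernatants assayed by LC-MS/MS.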

[2] = Pharmacokinetics after single i.v. administration to rats; format: in vivo, Sprague Dawley rats
Outline: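 Male Sprague Dawley rats (7-9 weeks, 240-260 g), six per group, were fasted overnight. Each received one tail-vein dose of 2 mg/kg as free compound (saline with 30% propylene glycol) or micelles. Jugular blood was drawn into heparinised tubes at 0.03–8 h, and plasma was separated at 4 ℃. Samples were quantified by validated LC-ESI-MS/MS, and PK parameters were calculated; mean ± SD.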

MCAO mice [3] = assay: MCAO model: Nissl, TUNEL and LC3 immunofluorescence staining of brain sections; format: in vivo, C57BL/6 mice; details: i.v. for 7 days
MCAO mice [4] = assay: MCAO model: behavioural tests; format: in vivo, C57BL/6 mice; details: i.v. for 7 days, seventh day after the operation
Outline: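 Male C57BL/6 mice (6-8 weeks, 24-26 g), four per group, were anaesthetised with 5% chloral hydrate i.p. The right CCA/ECA/ICA were exposed, and a monofilament was placed and removed after 1 h for reperfusion; sham mice had no monofilament. Dosing was i.v. for 7 days: free compound 3 mg/kg, micelles 1 or 3 mg/kg, edaravone 3 mg/kg. A blinded investigator scored Longa on days 1 and 7.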

[5] = Sprague Dawley, rat, plasma, iv, 2 mg/kg

Structure (SMILES): O=C(/C=C/c1ccc(O)cc1)c1ccc(O)cc1O [ISL, (e)-1-(2,4-dihydroxyphenyl)-3-(4-hydroxyphenyl) −2-propen-1-one]
- cumulative release (In vitro release study; in eight hours): ~90%
- cumulative release (In vitro release study; within the first four hours): More than 60%
- Cmax ([1]; brain): 21.7 ± 3.45 ng/g
- Cmax ([1]; heart): 69.2 ± 10.5 ng/g
- Cmax ([1]; kidney): 713 ± 35 ng/g
- Cmax ([1]; liver): 574 ± 137 ng/g
- Cmax ([1]; lung): 179 ± 31.4 ng/g
- detectability of ISL in tissues 1 h after administration ([1]; mice, i.v. 2.8 mg/kg, 1 h): could not be detected
- AUC ([1]; mice, i.v. 2.8 mg/kg, Brain): 8.34 ± 0.61 ng·h/g
- AUC ([1]; mice, i.v. 2.8 mg/kg, Heart): 18.66 ± 2.11 ng·h/g
- AUC ([1]; mice, i.v. 2.8 mg/kg, Kidney): 174.7 ± 9.70 ng·h/g
- AUC ([1]; mice, i.v. 2.8 mg/kg, Liver): 207.70 ± 28.50 ng·h/g
- AUC ([1]; mice, i.v. 2.8 mg/kg, Lung): 55.24 ± 6.28 ng·h/g
- AUC(0-inf) [2, 5]: 373 ± 106 ng·h/mL
- AUC(0-t) [2, 5]: 307 ± 92.5 ng·h/mL
- MRT last [2, 5]: 10.2 ± 1.8 min
- clearance [2, 5]: 96.3 mL/min/kg
- detectability of ISL in plasma over time ([2]; rats, single i.v. 2 mg/kg): could not be detected after 2 hours
- CL (clearance rate) ([2]; rats, single i.v. 2 mg/kg, plasma ISL): 96.3 ± 29 mL/min/kg
- Nissl staining of neurons (Nissl bodies) (MCAO mice [3]): not significantly different from that in the model group
- number of positive cells expressing the LC3 protein (MCAO mice [3]): less than that in the model group and more than that in the ISL-M group
- number of positive cells stained with the TUNEL (MCAO mice [3]): less than that in the model group and more than that in the ISL-M group
- neurological scores (Longa scores) compared with the MCAO model group (MCAO mice [4]): significantly decreased
